In brackets after ≈: the same amount, converted by molar mass.
Tests used:
[1] = tested on: Mycobacterium tuberculosis; test: Antibacterial activity against Mycobacterium tuberculosis rv0443 knockout strain incubated for 10 days by resazurin dye based microtiter plate assay; type: functional; conditions: rv0443, 240 h, time 10 day
Procedure, shortened: (§1)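 MIC in 7H9-ADC-Tween 80 medium. Strains (CDC1551 WT, rv0443 KO) grown to mid-log (OD600 ~0.8), diluted to OD600 0.01, exposed to serial antibiotic dilutions for 10 days at 37 °C; MIC read by resazurin blue test.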

[2] = tested on: Mycobacterium tuberculosis; test: Antibacterial activity against wild type Mycobacterium tuberculosis CDC1551 incubated for 10 days by resazurin dye based microtiter plate assay; type: functional; conditions: CDC1551, 240 h, time 10 day; procedure, shortened: as §1

CO[C@H]1/C=C/O[C@@]2(C)Oc3c(C)c(O)c4c(O)c(c(/C=N/N5CCN(C)CC5)c(O)c4c3C2=O)NC(=O)/C(C)=C\C=C\[C@H](C)[C@H](O)[C@@H](C)[C@@H](O)[C@@H](C)[C@H](OC(C)=O)[C@@H]1C [RIFAMPIN]
MIC [1]: 2.5 ng/mL (≈ 3.04 nM)
MIC [2]: 2.5 ng/mL (≈ 3.04 nM)

From ChEMBL document CHEMBL5252635, “The Mycobacterium tuberculosis mycothiol S-transferase is divalent metal-dependent for mycothiol binding and transfer” (2023)
